# Assay results collected from several papers.
# Protocols differ between the studies behind these lines.
# MAOA: Amine oxidase [flavin-containing] A (MAOA, Homo sapiens, UniProt P21397)
# WEE2: Wee1-like protein kinase 2 (WEE2, Homo sapiens, UniProt P0C1S8)
# Rps6ka1: Ribosomal protein S6 kinase alpha-1 (Rps6ka1, Rattus norvegicus, UniProt Q63531)
Structure (SMILES),target,test,setting,quantity,value
COc1cc(NC(C)=O)c(Cl)cc1C(=O)Nc1nccs1,"Histamine H2 receptor (HRH2, Homo sapiens, UniProt P25021)",cell-free assay,10 µM,inhibition,-21.7%
O=C(Nc1ccccn1)c1ccc(Cl)cc1,MAOA,"enzyme activity, inhibitor","1 µM, 20 min",inhibition,13%
Nc1ncnc2occ(-c3ccc(NC(=O)Nc4cc(C(F)(F)F)ccc4F)cc3)c12,WEE2,"cell-free assay, inhibitor",20 µM,remaining signal,99%
O=C(O)c1ccc2c(c1)nc(Nc1ccccc1)c1ccncc12,"Homeodomain-interacting protein kinase 3 (HIPK3, Homo sapiens, UniProt Q9H422)","enzyme activity, inhibitor, radiometric",1 µM,remaining activity,20%
CN1CC(Oc2cnc(C#N)cc2-c2ccn3nc(NC(=O)C4CC4)cc3c2)C1,WEE2,"enzyme activity, inhibitor",1 µM,inhibition,3%
CCCOc1ccc(OC)c(F)c1C(=O)c1ccc(C(=O)N[C@@H]2CNC[C@H]2NC(=O)c2ccc3[nH]ncc3c2)cc1,Rps6ka1,"enzyme activity, inhibitor",50 nM,remaining activity,106%
CC[C@H](C)[C@H](NC(=O)[C@H](CCC(N)=O)NC(=O)[C@H](CC(C)C)NC(=O)[C@H](CCSC)NC(=O)[C@H](CCCCN)NC(=O)[C@H](CO)NC(=O)[C@H](CO)NC(=O)[C@H](CCSC)NC(=O)[C@H](CC(C)C)NC(=O)[C@H](CC(N)=O)NC(=O)[C@@H](NC(=O)[C@@H](NC(=O)[C@H](CO)NC(=O)[C@H](CC(C)C)NC(=O)[C@H](CS)NC(=O)[C@H](CCCNC(=N)N)NC(=O)[C@H](CC(=O)O)NC(=O)[C@H](Cc1c[nH]c2ccccc12)NC(=O)[C@H](Cc1ccccc1)NC(=O)[C@H](C)NC(=O)[C@H](CCC(=O)O)NC(=O)[C@@H](N)CCCCN)C(C)C)[C@@H](C)CC)C(=O)N[C@@H](CC(N)=O)C(=O)N[C@@H](C)C(=O)O,"Cyclin-dependent kinase 5, with p25 (CDK5, Homo sapiens, UniProt Q00535)","enzyme activity, inhibitor, radiometric",100 µM,inhibition,41%
O=C(Nc1ccc([N+](=O)[O-])cc1)c1ccc([N+](=O)[O-])cc1Cl,MAOA,"enzyme activity, inhibitor","1 µM, 20 min",inhibition,13%
Oc1cccc(Nc2nc(-c3ccc(F)cc3F)cs2)c1,"Vasoactive intestinal polypeptide receptor 1 (VIPR1, Homo sapiens, UniProt P32241)",cell-free assay,10 µM,inhibition,-0.5%
O=C(Nc1ccccc1)c1cc(Cl)ccc1O,MAOA,"enzyme activity, inhibitor","1 µM, 20 min",inhibition,20%
O=C(O)c1ccc2c(c1)nc(Nc1ccc(Cl)cc1)c1ccncc12,"Homeodomain-interacting protein kinase 4 (HIPK4, Homo sapiens, UniProt Q8NE63)","enzyme activity, inhibitor, radiometric",1 µM,remaining activity,116%
CN(C(=O)n1cnc(-c2ccc[n+]([O-])c2)c1)C1CCCCC1,"Fatty-acid amide hydrolase 1 (Faah, Rattus norvegicus, UniProt P97612)","enzyme activity, inhibitor",,kinact/KI,1240 M⁻¹ s⁻¹
Cc1cc([N+](=O)[O-])ccc1NC(=O)c1ccc(Cl)cc1,MAOA,"enzyme activity, inhibitor","1 µM, 20 min",inhibition,13%
Cc1ccc(NC(=O)c2ccc(C)c(C(F)(F)F)c2)cc1C#Cc1nn(C2CCC(O)CC2)c2ncnc(N)c12 (stereo not drawn),Rps6ka1,cell-free assay,10 µM,remaining signal,20%
O=C(Nc1ccc([N+](=O)[O-])cc1Cl)c1ccc2ccccc2c1O,MAOA,"enzyme activity, inhibitor","1 µM, 20 min",inhibition,-4%
Cc1ccc(C(=O)Nc2ccc(CN3CCN(C)CC3)c(C(F)(F)F)c2)cc1C#Cc1cnc2cccnn12,"Cyclin-dependent kinase-like 2 (CDKL2, Homo sapiens, UniProt Q92772)",enzyme activity,23.5 nM,remaining activity,0%
O=C(Nc1ccc([N+](=O)[O-])cc1Cl)c1cc2ccccc2s1,MAOA,"enzyme activity, inhibitor","1 µM, 20 min",inhibition,11%
CC[C@H](C)[C@H](NC(=O)[C@H](CC(=O)O)NC(=O)[C@@H](NC(=O)[C@H](Cc1ccccc1)NC(=O)[C@H](C)NC(=O)[C@H](Cc1ccccc1)NC(=O)[C@@H]1CCCN1C(=O)[C@H](C)NC(=O)[C@@H](NC(=O)[C@H](CO)NC(=O)[C@H](Cc1ccccc1)NC(=O)[C@H](CCCNC(=N)N)NC(=O)[C@H](CCCNC(=N)N)NC(=O)[C@@H](N)CC(C)C)[C@@H](C)O)[C@@H](C)CC)C(=O)N[C@@H](CC(N)=O)C(=O)N[C@@H](CC(=O)O)C(=O)N[C@H](C(=O)N[C@H](C(=O)N[C@@H](CC(N)=O)C(=O)N[C@@H](Cc1ccccc1)C(=O)O)[C@@H](C)CC)C(C)C,"Integrin alpha-V/beta-3 (Homo sapiens, UniProt P05106+P06756)","binding, BLI",,kon,1e+06 M⁻¹ s⁻¹
